Experimental findings from ChEMBL document CHEMBL1138502, “Discovery and biological evaluation of novel cyanoguanidine P2X(7) antagonists with analgesic activity in a rat model of neuropathic pain” (J Med Chem, 2009) are described below.

The test system of data set [1] is Rattus norvegicus. The data set is described as follows: Antinociceptive activity in ip dosed rat L5-L6 spinal nerve ligation model of neuropathic pain assessed as reduction in tactile allodynia. The note with it: for ED50: Rattus norvegicus, Spinal nerve, ip. The format is functional. Further details: Activity: scale not given: the % may be the effect or the level left. Put shortly: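 Intraperitoneal dosing in rats with L5-L6 spinal nerve ligation (Chung model). Tactile allodynia was measured by von Frey testing. ED50 in µmol/kg and maximum efficacy (%) are the mean of six animals.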

In data set [2] the target is P2Y purinoceptor 2 (Homo sapiens) (UniProt P41231). The data set is described as follows: Activity at P2Y2 receptor up to 10 uM.
Data set [3] deals with T1, P2X purinoceptor 3 (Homo sapiens) (UniProt P56373).
T1 sequence (whole entry): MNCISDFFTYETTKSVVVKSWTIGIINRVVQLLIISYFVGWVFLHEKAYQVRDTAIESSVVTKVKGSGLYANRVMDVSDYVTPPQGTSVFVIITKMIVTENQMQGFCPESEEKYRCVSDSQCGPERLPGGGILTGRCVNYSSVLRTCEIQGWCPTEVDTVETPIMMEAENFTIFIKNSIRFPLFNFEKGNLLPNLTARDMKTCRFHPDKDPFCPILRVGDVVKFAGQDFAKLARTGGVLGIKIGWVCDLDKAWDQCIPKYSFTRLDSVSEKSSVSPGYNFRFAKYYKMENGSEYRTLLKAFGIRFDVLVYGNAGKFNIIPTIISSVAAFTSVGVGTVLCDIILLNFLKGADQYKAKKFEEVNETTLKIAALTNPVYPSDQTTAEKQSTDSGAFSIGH
The data set is described as follows: Activity at P2X3 receptor up to 10 uM.

Data set [4] deals with T2, P2X purinoceptor 4 (Homo sapiens) (UniProt Q99571).
T2 sequence (whole entry): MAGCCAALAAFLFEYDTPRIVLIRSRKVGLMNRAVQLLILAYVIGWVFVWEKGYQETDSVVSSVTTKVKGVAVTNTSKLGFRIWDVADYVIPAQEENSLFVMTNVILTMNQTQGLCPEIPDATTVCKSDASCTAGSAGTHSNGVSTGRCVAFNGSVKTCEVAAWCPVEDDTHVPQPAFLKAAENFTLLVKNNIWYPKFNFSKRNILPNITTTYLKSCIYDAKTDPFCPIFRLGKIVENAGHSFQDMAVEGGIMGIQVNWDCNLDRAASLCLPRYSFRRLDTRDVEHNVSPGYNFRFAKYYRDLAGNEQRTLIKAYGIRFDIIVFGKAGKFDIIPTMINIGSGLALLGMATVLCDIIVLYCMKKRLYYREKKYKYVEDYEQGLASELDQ
The data set is described as follows: Activity at P2X4 receptor up to 10 uM.

Data set [5] is described as follows: Bioavailability in rat at 10 umol/kg, ip. The following applies: in vivo. It counts as ADME, organism-based.
The target in data set [6] is T3, P2X purinoceptor 7 (Homo sapiens, UniProt Q99572).
T3 sequence (Q99572 whole entry): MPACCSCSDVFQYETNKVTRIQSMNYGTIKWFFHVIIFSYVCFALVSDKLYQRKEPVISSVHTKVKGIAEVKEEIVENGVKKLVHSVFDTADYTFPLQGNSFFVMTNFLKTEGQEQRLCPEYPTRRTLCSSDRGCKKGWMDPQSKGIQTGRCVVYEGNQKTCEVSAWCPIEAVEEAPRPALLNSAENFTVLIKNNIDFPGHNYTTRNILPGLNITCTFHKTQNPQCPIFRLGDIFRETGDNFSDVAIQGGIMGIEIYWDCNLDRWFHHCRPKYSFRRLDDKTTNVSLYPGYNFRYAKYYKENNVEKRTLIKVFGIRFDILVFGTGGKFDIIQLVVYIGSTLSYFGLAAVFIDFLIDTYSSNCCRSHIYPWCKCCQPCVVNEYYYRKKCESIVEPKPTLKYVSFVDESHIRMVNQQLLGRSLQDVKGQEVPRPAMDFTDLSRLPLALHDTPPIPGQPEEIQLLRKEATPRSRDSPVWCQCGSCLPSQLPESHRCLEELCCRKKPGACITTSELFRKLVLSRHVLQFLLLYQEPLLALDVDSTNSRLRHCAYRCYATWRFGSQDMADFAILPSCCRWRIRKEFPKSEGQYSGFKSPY
The data set is described as follows: Antagonist activity at human cloned P2X7 receptor expressed in HEK293 cells assessed as inhibition of calcium flux by FLIPR assay. The format is functional, cell-based. The method in brief: (§1)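 Calcium influx read on a fluorometric imaging plate reader with Fluo-4 as the calcium-sensing dye. The P2X7 agonist was benzoylbenzoic ATP (BzATP). pIC50 values are the mean of two experiments unless otherwise indicated; some values are the mean of more than two experiments, with standard deviation shown.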

In data set [7] the target is T4, P2X purinoceptor 7 (Rattus norvegicus, UniProt Q64663).
T4 sequence (Q64663 whole entry): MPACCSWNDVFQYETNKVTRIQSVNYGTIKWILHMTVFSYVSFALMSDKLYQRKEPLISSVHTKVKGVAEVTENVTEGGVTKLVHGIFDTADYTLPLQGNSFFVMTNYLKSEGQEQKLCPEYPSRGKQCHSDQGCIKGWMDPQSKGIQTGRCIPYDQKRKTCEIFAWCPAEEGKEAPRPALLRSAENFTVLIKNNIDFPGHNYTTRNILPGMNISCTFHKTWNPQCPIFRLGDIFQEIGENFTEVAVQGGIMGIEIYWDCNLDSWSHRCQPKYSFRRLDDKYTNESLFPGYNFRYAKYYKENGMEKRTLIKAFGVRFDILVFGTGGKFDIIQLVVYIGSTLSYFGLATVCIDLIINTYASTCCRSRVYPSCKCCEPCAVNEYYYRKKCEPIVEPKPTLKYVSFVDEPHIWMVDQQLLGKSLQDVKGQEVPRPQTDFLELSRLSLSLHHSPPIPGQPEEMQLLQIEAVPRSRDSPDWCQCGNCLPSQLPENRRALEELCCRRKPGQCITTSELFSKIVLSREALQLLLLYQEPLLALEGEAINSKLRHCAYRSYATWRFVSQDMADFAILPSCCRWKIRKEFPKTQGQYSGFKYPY
The data set is described as follows: Antagonist activity at rat cloned P2X7 receptor expressed in HEK293 cells assessed as inhibition of calcium flux by FLIPR assay. The format is functional, cell-based. Put shortly: as §1

A short description of data set [8]: Selectivity for P2X7 receptor over potassium channel.
The nature of data set [9]: Oral bioavailability in rat. The note with it: in vivo. The format is ADME, organism-based.
For data set [10], the system named is Rattus norvegicus. As to the kind of experiment: Antiallodynic activity in rat L5-L6 spinal nerve ligation model of neuropathic pain assessed as inhibition of mechanical allodynia after chronic administration of vehicle twice daily for 4 days followed by acute dose of 100 umol/kg, po on day 5. The arrangement: scale not given: the % may be the effect or the level left. It counts as functional. The method in brief: (§2)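 Rats with L5-L6 spinal nerve ligation (Chung model) received vehicle (5% DMSO/PEG) or compound at 100 µmol/kg orally twice a day for four days. On day 5, vehicle or compound was given orally 1 h before von Frey testing for mechanical allodynia. Results are % effect ± SEM, N = 6 per group, with P vs the respective vehicle group.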

In data set [11] the test system is Rattus norvegicus. As to the kind of experiment: Antiallodynic activity in rat L5-L6 spinal nerve ligation model of neuropathic pain assessed as inhibition of mechanical allodynia at 100 umol/kg, po administered twice daily for 4 days once on day 5. Further details: scale not given: the % may be the effect or the level left. It counts as functional. Put shortly: as §2

In data set [12] the test system is Rattus norvegicus. The data set is described as follows: Antiallodynic activity in rat L5-L6 spinal nerve ligation model of neuropathic pain assessed as inhibition of mechanical allodynia at 100 umol/kg, po single administration. The format is functional. Further details: scale not given: the % may be the effect or the level left. The method in brief:
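Chung-model rats (L5-L6 spinal nerve ligation) were given a single oral dose, with 5% DMSO/PEG as vehicle. Mechanical allodynia was read by von Frey testing and expressed as % effect ± SEM, N = 6 per group, compared with vehicle.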

pIC50: −log10 of the molar value. Calls of active or inactive are those of the source. The calls are words filed in the database; no cut-off is given here. A value given as a limit tells only on which side of the number the result lay.

P2Y purinoceptor 2 (Homo sapiens), sequence (P41231 whole entry): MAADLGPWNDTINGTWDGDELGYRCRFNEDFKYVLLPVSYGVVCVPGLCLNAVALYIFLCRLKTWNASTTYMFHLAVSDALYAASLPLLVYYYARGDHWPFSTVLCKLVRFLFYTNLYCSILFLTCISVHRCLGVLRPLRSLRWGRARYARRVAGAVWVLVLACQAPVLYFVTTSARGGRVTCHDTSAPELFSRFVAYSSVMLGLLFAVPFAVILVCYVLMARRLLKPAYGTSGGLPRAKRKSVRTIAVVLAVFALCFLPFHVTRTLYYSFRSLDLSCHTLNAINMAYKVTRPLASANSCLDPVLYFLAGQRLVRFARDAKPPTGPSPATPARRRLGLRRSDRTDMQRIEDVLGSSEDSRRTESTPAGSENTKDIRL

What is called ED50 is the dose at which the effect has come halfway, by size or by number of responders. Consider `COc1ccc(CC(=O)NC(N/C(=N/C#N)Nc2ccccc2C)C(C)(C)C)cc1OC` (stereo in doubt; 13), for which the Activity in the data set with Rattus norvegicus [1] is given as 59%. For the same compound, the ED50 with Rattus norvegicus [1] came to 77 µmol/kg. For the same compound, the result in [2], in data set [3] and in data set [4] was inactive.

Broadly, the bioavailability is dose-corrected exposure relative to a reference, in per cent. As usually defined, the pIC50 is the negative decadic logarithm of the IC50, by convention in mol/L. `Cc1ncccc1N/C(=N\C#N)NC(NC(=O)Cc1ccc(F)cc1)C(C)(C)C` (stereo not given): in data set [5], the bioavailability is 52%. Moreover, the Activity with Rattus norvegicus [1] is reported as 0%. Further, the 50% effective dose (ED50) in the data set on Rattus norvegicus [1] is over 300 µmol/kg. Moreover, the pIC50 on P2X purinoceptor 7 [6] was 7.00; on P2X purinoceptor 7 [7], 6.40.

Regarding `COc1ncccc1N/C(=N\C#N)NC(NC(=O)c1ccc(Cl)cc1)C(C)(Cl)Cl` (stereo not given), the Selectivity ratio in [8] was 100.

`Cc1ncccc1NC(=NC(NC(=O)Cc1ccc(Cl)cc1)C(C)(C)C)NC#N` (stereo not given): the bioavailability in data set [5] came out at 54%; in data set [9] it was 36%. Also, the pIC50 was 7.50 on P2X purinoceptor 7 [6] and 7.40 on P2X purinoceptor 7 [7].

Compound `COc1ccc(CC(=O)NC(N/C(=N/C#N)Nc2cccc3ncccc23)C(C)(C)C)cc1OC` (stereo not given) gave a bioavailability in [5] of 79%. Also, the Activity in the data set on Rattus norvegicus [1] turned out to be 65%. Further, in the data set with Rattus norvegicus [1], the ED50 was 41 µmol/kg. For the same compound, the outcome in data set [2], in [3] and in data set [4] was inactive. Also, the pIC50 on P2X purinoceptor 7 [6] was 7.40.

With `CC(C)(C)C(NC(=O)Cc1ccc(Cl)cc1)N/C(=N/C#N)Nc1cccc2ncccc12` (stereo not given), the bioavailability in [5] amounted to 66%. Besides, in the data set with Rattus norvegicus [1], the Activity amounted to 68% and the ED50 worked out at 55 µmol/kg. On P2X purinoceptor 7 [6], the pIC50 was 8.00. The pIC50 at P2X purinoceptor 7 [7] is 8.20.

Turning to `Cc1ncccc1N/C(=N\C#N)NC(NC(=O)Cc1ccc(Cl)cc1)C(C)(C)C` (stereo not given), the Activity in the data set on Rattus norvegicus [10] stood at 44%; in the data set on Rattus norvegicus [1], 82%; in the data set on Rattus norvegicus [11], 61%; in the data set with Rattus norvegicus [12] it was 45%. In addition, the ED50 in the data set on Rattus norvegicus [1] worked out at 38 µmol/kg. The outcome in data set [2], in [3] and in [4] was inactive.

Turning to `CC(Cl)(Cl)C(NC(=O)c1ccc(Cl)cc1)N/C(=N/C#N)Nc1cccnc1Cl` (stereo not given), the Selectivity ratio in data set [8] came to 100.

Take `COc1ccc(CC(=O)NC(N/C(=N/C#N)Nc2cc(C)ccc2C)C(C)(C)C)cc1OC` (stereo not given): the outcome in data set [2], in data set [3] and in data set [4] was inactive.

With `COc1ccc(CC(=O)NC(NC(=NC#N)Nc2ccccc2C)C(C)(C)C)cc1OC` (stereo in doubt; 13), the bioavailability in data set [5] was found to be 90%. In addition, the pIC50 is 6.90 on P2X purinoceptor 7 [6] and 7.90 at P2X purinoceptor 7 [7].

As to `COc1ccc(CC(=O)NC(N=C(NC#N)Nc2cc(F)cc(F)c2)C(C)(C)C)cc1OC` (stereo not given), the pIC50 on P2X purinoceptor 7 [6] was 6.40; on P2X purinoceptor 7 [7] it was 6.50.

Turning to `Cc1ncccc1NC(=NC#N)NC(NC(=O)CCCCc1ccccc1)C(C)(C)C` (stereo not given), the values for the pIC50 at P2X purinoceptor 7 [6] and on P2X purinoceptor 7 [7] were 7.20 and 7.30, respectively.

As for `COc1cc(OC)cc(C(=O)NC(N/C(=N/C#N)Nc2cccnc2C)C(C)(Cl)Cl)c1` (stereo not given), the pIC50 at P2X purinoceptor 7 [6] was 6.70; at P2X purinoceptor 7 [7], 6.00.

Take `COc1ccc(CC(=O)NC(N=C(NC#N)Nc2ccc(C)cc2)C(C)(C)C)cc1OC` (stereo not given): the pIC50 on P2X purinoceptor 7 [6] is 5.70; at P2X purinoceptor 7 [7] it was 7.70.
